Source: PubChem BioAssay
mABHD4 FP: ABHD4 inhibitors, primary screen, biochemical, fluorescence polarization, mouse; (Lyso)-N-acylphosphatidylethanolamine lipase (Mus musculus), Q8VD66; 370,000 compounds, 0.54% hits; inhibition, % at 8.92 µM; purified mABHD4, FP-Rh probe fluorescence polarization; AID 720543, 2013;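 active means inhibition exceeding the mean over every tested compound plus 3 SD, cut at about 30% in these data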
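Assay system: Wild-type mouse ABHD4 protein | Medium: HEPES pH 7.0 buffer, 150 mM NaCl, 0.01% Pluronic F-127 | Incubation: Enzyme–compound pre-incubation 45 min, then probe 60 min, both 25 °C | Technique: Fluorescence polarization with parallel and perpendicular emission, 525/598 nm | Evaluation: % inhibition of FP-Rh probe binding versus controls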
PRMT1 FP inh: PRMT1 methyltransferase inhibitors, primary screen, biochemical, fluorescence polarization | recombinant PRMT1, activity-based probe fluorescence polarization | inhibition, % at 2.79 µM | Protein arginine N-methyltransferase 1 (Homo sapiens), Q99873 | AID 652257, 2013 | 370,000 compounds, 1.3% hits;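 active means inhibition above about 21% made by adding two undisclosed values, limit read from the data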
TCR-CD3 inh: inhibitors of human TCR-CD3 interaction, primary screen, biochemical, fluorescence, TAMRA-labeled TCR probe. 360,000 compounds, 0.37% hits. inhibition, % at 9.4 µM; in the data active means inhibition above about 19%;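 further: recombinant mutant TCR 2C K166C tagged with TAMRA read by polarization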
SIAE primary: human SIAE inhibitors, primary screen, biochemical, fluorescence polarization, FP-Rh probe, 1536-well HTS; 370,000 compounds, 0.69% hits; Sialate O-acetylesterase (Homo sapiens), Q9HAT2; SIAE FP-Rh probe binding; AID 1053197, 2014; inhibition, % at 9.66 µM;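 active means inhibition above a cutoff: mean of compounds within the control limits plus 3 SD of those, cut at about 17% in these data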
HTRA1 inhibitor: HTRA1 serine protease inhibitors, primary screen, biochemical, fluorescence polarization, HTS | Q92743 | recombinant HTRA1, FP-rhodamine activity-based probe | inhibition, % at 5.96 µM | 340,000 compounds, 0.5% hits | AID 504803, 2011; in the data active means inhibition above about 36%
Target sequence (Q92743 whole entry, looked up): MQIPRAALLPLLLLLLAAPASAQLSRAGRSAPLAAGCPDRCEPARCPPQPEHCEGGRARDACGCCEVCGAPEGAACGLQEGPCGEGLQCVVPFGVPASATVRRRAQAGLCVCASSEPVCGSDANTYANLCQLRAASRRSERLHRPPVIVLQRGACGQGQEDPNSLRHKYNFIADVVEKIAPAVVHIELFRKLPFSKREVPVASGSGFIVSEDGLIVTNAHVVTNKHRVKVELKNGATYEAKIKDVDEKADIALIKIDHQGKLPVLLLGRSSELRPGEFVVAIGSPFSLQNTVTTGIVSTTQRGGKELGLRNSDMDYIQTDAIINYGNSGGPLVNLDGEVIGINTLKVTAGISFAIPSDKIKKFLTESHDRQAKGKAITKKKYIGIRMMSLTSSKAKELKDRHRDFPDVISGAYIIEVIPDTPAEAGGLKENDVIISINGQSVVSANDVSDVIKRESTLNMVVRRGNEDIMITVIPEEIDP
SIAE confirm: human SIAE inhibitors, retest, confirmation, biochemical, fluorescence polarization, FP-Rh probe, triplicate; inhibition, % at 9.66 µM; 2,300 compounds, 13% hits; SIAE FP-Rh activity-based probe; shares compounds with SIAE primary; AID 1117263, 2014;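 active means mean inhibition of the replicates above the hit cutoff set in the primary screen, cut at about 17% in these data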;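 further: inhibitors lower polarization as more probe stays unbound to SIAE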
A number is an active result; – = inactive; · = no result given. Hits are enriched below; roughly 2.6% of the tested compounds scored in any of these assays.

SMILES	mABHD4 FP	PRMT1 FP inh	TCR-CD3 inh	SIAE primary	HTRA1 inhibitor	SIAE confirm
O=C(Nn1c(O)c(C=C2N=c3ccccc3=N2)sc1=S)c1ccc(Cl)cc1	–	–	–	–	–	·
C[C@H]1[C@H](N)CC[C@@]23CCCN2C(=O)CCC[C@@H]13	–	–	·	–	·	·
NC(=O)c1ncn([C@@H]2O[C@H](C(=O)N[C@H](Cc3c[nH]c4ccccc34)C(=O)N3CCN(C(=O)N4CCOCC4)CC3)[C@@H](O)[C@H]2O)n1	–	–	–	52	·	33
CSc1cccc(NC(=S)N(CCN(C)C)C(C)c2ccncc2)c1 (stereo not given)	–	–	–	23	–	–
Cc1ccc(S(=O)(=O)/N=C2/C=C(Sc3ncn[nH]3)C(=O)c3ccccc32)cc1	·	·	·	·	–	·
CC(=O)Nc1ccc(OCc2cn(CC(=O)c3ccc(O)cc3)nn2)cc1	–	–	–	21	–	–
O=C(N1CCC(n2nc(-c3ccccc3)oc2=O)CC1)C1(c2ccccc2)CCCC1	–	–	·	–	·	·
CCN(CC)C(=O)CC[C@@H]1CC[C@]2(CCCN(Cc3ccc(Br)cc3)C2)O1	–	–	·	–	·	·
Cc1cc2c(cc1C)NC1=C(N2)OC(c2cccc(O)c2)C1=O (stereo not given)	–	–	–	28	–	–
Cc1onc(-c2ccccc2Cl)c1C(=O)Nc1ccc(N2CCOCC2)cc1	–	–	–	17	–	–
CC(C)CNC(=O)C1Nc2ccc(OC(F)(F)F)cc2C2C=CCC12 (stereo not given)	–	–	–	–	–	·
COCCNC(=O)c1cccc(OC2CCN(Cc3ccc(C(=O)OC)cc3)CC2)c1	–	–	–	50.6	–	–
COc1ccc2ccccc2c1/C=N/NC(=S)Nc1cc(S(=O)(=O)N2CCOCC2)ccc1N1CCOCC1	–	–	–	–	–	·
Cc1cc(Cl)ccc1NC(=O)CN1CCCC1	–	–	–	23	–	–
O=C(O)c1ccc(Nc2cccc(F)c2)c([N+](=O)[O-])c1	–	–	–	20	–	–
Cc1[nH]c2ccccc2c1/C=N/NC(=S)NCc1ccccc1	–	–	–	21.5	–	19.4
CC1=C[C@]2(CN(CC3CC3)C3=N[C@H](c4ccccc4)CC(=O)N32)n2c(=O)n(-c3ccccc3)c(=O)n2C1	–	–	·	–	·	·
O=C(NCC(c1ccco1)N1CCc2ccccc21)c1ccccc1 (stereo not given)	–	–	–	23.3	–	–
O=C(c1ccc(S(=O)(=O)NCC2CCCO2)cc1)N1CCc2ccccc21 (stereo not given)	–	–	–	22.0	–	–
Cc1ccc(/C=C/C(=O)c2ccccc2)cc1	–	–	–	–	–	·
COc1ccc(Nc2nnc(SC(C(=O)Nc3ccc(OC)c(Cl)c3)c3ccccc3)s2)cc1 (stereo not given)	–	–	–	20	–	–
COC(=O)C1=NN(C(=O)c2cccc(Cl)c2)C(O)(C(C)(C)C)C1 (stereo not given)	–	–	–	24	–	–
CC1CCC(C(C)C)C(OC(=O)COC(=O)c2cc(O)ccc2N)C1 (stereo not given)	–	–	–	20	–	–
Oc1nc(Nc2cccc(Cl)c2)sc1/C=C1\C=Nc2ccccc21	–	–	–	26	–	–
CC(/C=N/n1c(-c2cc(C)[nH]n2)n[nH]c1=S)=C\c1ccccc1	–	–	–	–	–	·
SMILES	mABHD4 FP	PRMT1 FP inh	TCR-CD3 inh	SIAE primary	HTRA1 inhibitor	SIAE confirm
CCCC/C=C1/[C@H](CC)N(C)C2=N[C@@H](c3ccccc3)CC(=O)N21	–	–	·	–	·	·
Nn1c(SCc2cccc3ccccc23)nnc1-c1cc(-c2ccc(Cl)cc2)n[nH]1	–	–	·	–	·	·
COc1ccc(C=C2SC(=S)N(CCCN3CCOCC3)C2=O)c(OC)c1	–	–	–	–	–	·
CN(CC(=O)Nc1cccc(F)c1)C(=O)c1ccc(C2SCCS2)cc1	–	–	–	20	–	48
Cc1ccc(-n2ncc3c(N4CCN(c5ccccc5)CC4)ncnc32)c(C)c1	–	–	–	18	–	–
c1ccc(Oc2ccc(-c3ccnc4nc(N5CCN(c6ccccc6)CC5)nn34)cc2)cc1	–	–	–	22.0	–	–
Cc1c([N+](=O)[O-])c(C(=O)N2CCCC2)nn1C	–	–	–	–	–	·
Cc1ccccc1NC(=O)c1cccc2c1-c1ccccc1C2=O	–	–	·	–	·	·
Cc1ccc(NS(=O)(=O)c2cccc(C(=O)NNC(=O)NC3CCCCC3)c2)c(C)c1	–	–	–	17.7	–	–
CC(C)CN1C(=O)C(=O)N(CC(=O)N(C)CC(=O)Nc2ccc(F)cc2)C1=O	–	–	–	20	–	–
CCOC(=O)C1=C(C)OC(N)=C(C#N)C1c1cc(SCC)oc1C (stereo not given)	–	–	–	18.8	–	–
Cc1cccc(NC(=O)CSc2nc3nc(C)cc(C)c3c(=O)[nH]2)c1	–	–	–	–	–	·
CCOC(=O)c1c(CN2CCCCC2)n(C)c2cc(Br)c(O)c(CN(C)C)c12	·	·	·	·	–	·
O=C(Nc1cccc(-c2csc(Nc3ccccc3)n2)c1)c1cc([N+](=O)[O-])cc(C(F)(F)F)c1	–	–	–	32.2	–	–
CN(C)c1ccc(-c2csc(C(O)c3ccc(F)cc3)n2)cc1 (stereo not given)	–	–	–	–	·	·
Cc1nn(-c2ccccc2)c2sc(C(=O)N3CCC4(CC3)OCCO4)cc12	–	–	·	–	·	·
O=C(NCC1CCCO1)c1ccccc1 (stereo not given)	–	–	–	17.4	–	–
COc1cc(C(=O)N2CCN(C3CCCCC3)CC2)cc(OC)c1OC	–	–	–	18	–	–
N#Cc1ccc(/C=C2\CC3(OC(=O)C4CCCCC4)CCCN2C3)cc1 (stereo not given)	–	–	·	–	·	·
CN(C)Cc1c(O)ccc2occ(C(=O)c3ccc(F)cc3)c12	–	–	–	22.2	–	–
COc1ccc(C)cc1NC(=O)CSc1nnc(-c2n[nH]c3c2CCC3)n1N	–	–	·	–	·	·
CC(C)[C@H](N)C(=O)N1CCC[C@@H]1C(=O)N1CCC2CCN(S(=O)(=O)c3ccccc3)CC21 (stereo not given in full)	–	–	·	–	·	·
CCC(C)[C@H](NC(=O)Nc1ccccc1F)C(=O)OC (stereo not given in full)	–	–	–	22	–	–
CN(C(=O)CSc1ncnc2sc3c(c12)CCC3)C1CCS(=O)(=O)C1 (stereo not given)	–	–	–	–	–	·
COC(=O)c1c(C)[nH]c(C)c1C(C)=O	–	–	–	–	–	·
